Experiments:
[1] = test system: Human alphaherpesvirus 1; test: In Vitro antiviral activity against HSV-1 at 0.5 ug/mL concentration; assay type: functional
Outline: (§1)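 Mouse embryo cell cultures infected with HSV-1 were exposed to compound at 0.05, 0.5, 5, 50 and 500 μg/mL for 3 days. Infected cultures were then inspected macro- and microscopically, and reduction or inhibition of virus-induced cell destruction was scored. Aciclovir, 5-ethyldeoxyuridine and PMEG served as reference drugs.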

[2] = test system: Human alphaherpesvirus 1; test: In Vitro antiviral activity against HSV-1 at 5 ug/mL concentration; assay type: functional; outline: as §1
[3] = test system: Human alphaherpesvirus 1; test: In Vitro antiviral activity against HSV-1 at 50 ug/mL concentration; assay type: functional; outline: as §1
[4] = test system: Human alphaherpesvirus 1; test: In Vitro antiviral activity against HSV-1 at 500 ug/mL concentration; assay type: functional; outline: as §1
[5] = In Vitro cytotoxicity against HSV-1 at 5 ug/mL concentration; assay type: organism-based; details: human alphaherpesvirus 1, in vitro
Outline: (§2)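 Uninfected mouse embryo cell cultures were exposed to compound at 0.05, 0.5, 5, 50 and 500 μg/mL for 3 days. Cultures were then examined macro- and microscopically, and growth inhibition or disruption of the cells was taken as cytotoxicity.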

[6] = In Vitro cytotoxicity […] at 50 ug/mL concentration; assay type: organism-based; outline: as §2
[7] = In Vitro cytotoxicity […] at 500 ug/mL concentration; assay type: organism-based; outline: as §2
[8] = test system: Human alphaherpesvirus 1; test: In Vitro antiviral activity against HSV-1 at 0.05 ug/mL concentration; assay type: functional; outline: as §1

Row | Structure (SMILES) | inhibition at 0.5 µg/mL [1] | inhibition at 5 µg/mL [2] | inhibition at 50 µg/mL [3] | inhibition at 500 µg/mL [4] | inhibition at 5 ug/mL [5] | inhibition at 50 ug/mL [6] | inhibition at 500 ug/mL [7] | inhibition at 0.05 µg/mL [8]
1 | Nc1nc(Cl)cc(NCCCCO)n1 | 0% | 0% | 0% | 0% | 0% | 0% | 50% | 0%
2 | Nc1nc(O)cc(NCCCCO)n1 | 0% | 0% | 0% | 0% | 0% | 0% | 0% | 0%
3 | OCCCCNc1cc(O)nc(O)n1 | 0% | 0% | 0% | 0% | 0% | 0% | 25% | 0%
4 | Nc1nc(O)c(N)c(NCCOCP(=O)(O)O)n1 | 100% | 100% | – | – | – | – | 75% | 50%
5 | Nc1nc(O)c([N+](=O)[O-])c(NCCOCP(=O)(O)O)n1 | 0% | 0% | 0% | 0% | 0% | 0% | 0% | 0%
6 | Nc1nc(O)c([N+](=O)[O-])c(NCCCCO)n1 | 0% | 0% | 0% | 0% | 0% | 0% | 100% | 0%
7 | CCc1cn([C@H]2C[C@H](O)[C@@H](CO)O2)c(=O)[nH]c1=O [EDOXUDINE] | 25% | 100% | 100% | 100% | 0% | 0% | 0% | 0%
8 | O=[N+]([O-])c1c(O)nc(O)nc1NCCCCO | 0% | 0% | 0% | 0% | 0% | 0% | 0% | 0%
9 | Nc1nc2c(ncn2COCCO)c(=O)[nH]1 [ACYCLOVIR] | 100% | 100% | 100% | 100% | 0% | 0% | 0% | 100%
10 | OCCCCNc1nc(O)nc(O)c1I | 0% | 0% | 0% | 0% | 0% | 100% | 100% | 0%
11 | Nc1nc(O)c2ncn(COCCP(=O)(O)O)c2n1 | 100% | – | – | – | – | – | – | 100%
